Data from ChEMBL document CHEMBL5137109, “Tunable Cysteine-Targeting Electrophilic Heteroaromatic Warheads Induce Ferroptosis” (J Med Chem, 2022).
Active and inactive are the calls of the source. The calls are words filed in the database; no cut-off is given here.

Experiments:
[1] = tested on: HCT-116; assay: Cytotoxicity against human HCT-116 cells assessed as reduction in cell viability incubated for 3 days by methylene blue staining based analysis; assay type: functional; conditions: HCT-116, 72 h
[2] = tested on: NCI-H522; assay: Cytotoxicity against human NCI-H522 cells assessed as reduction in cell viability incubated for 3 days by methylene blue staining based analysis; assay type: functional; conditions: NCI-H522, 72 h
[3] = Selectivity ratio of IC50 for human HCT-116 cells to IC50 for human NCI-H522 cells by methylene blue staining based analysis; assay type: functional
[4] = tested on: NCI-H522; assay: Induction of lipid peroxidation in human NCI-H522 cells assessed as increase in C11-BODIPY oxidation at 5 uM incubated for 3 hrs by flow cytometry; assay type: functional, cell-based
Procedure, shortened: (§1)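 NCI-H522 cells (~70% density) plated in dishes overnight, then treated with compound or DMSO plus C11-BODIPY 581/591 (1 μM) added at treatment. After 3 h or 6 h, cells washed, trypsinized, resuspended in PBS with 2% FBS and analysed by flow cytometry (preferably 20×10³ cells). Oxidation compared with DMSO treatment.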

[5] = tested on: NCI-H522; assay: Cytotoxicity against human NCI-H522 cells assessed as reduction in cell viability incubated for 3 days in presence of ferroptosis inhibitor, liproxstatin-1 by methylene blue staining based analysis; assay type: functional; conditions: NCI-H522, 72 h
Procedure, shortened: (§2)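 NCI-H522 cells seeded at 25×10³/well (n=3), adhered overnight, then exposed to compound with or without liproxstatin-1 (0.25 μM). After 3 days, methylene blue staining with HCl elution and A668. Results given as % relative to DMSO control, mean ± SD, n=3, one-way ANOVA. Fold change is IC50 (with liproxstatin-1)/IC50 (alone).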

[6] = Ratio of IC50 for cytotoxicity against human NCI-H522 cells in presence of ferroptosis inhibitor, liproxstatin-1 to IC50 for cytotoxicity against human NCI-H522 cells; assay type: functional
Procedure, shortened: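 NCI-H522 cells, 25*10³/well (n=3), plated overnight, treated with compound with or without Liproxstatin-1 (0.25 μM). After 3 days, methylene blue in 50% ethanol fix/stain 30 min RT, dye dissolved in 0.1N HCl, A668. Fold change = IC₅₀ with Liproxstatin-1 / IC₅₀ without.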

[7] = tested on: HT-1080; assay: Cytotoxicity against human HT-1080 cells assessed as reduction in cell viability incubated for 3 days by methylene blue staining based analysis; assay type: functional; conditions: HT-1080, 72 h
[8] = tested on: MDA-MB-468; assay: Cytotoxicity against human MDA-MB-468 cells assessed as reduction in cell viability incubated for 3 days by methylene blue staining based analysis; assay type: functional; conditions: MDA-MB-468, 72 h
[9] = tested on: MDA-MB-231; assay: Cytotoxicity against human MDA-MB-231 cells assessed as reduction in cell viability incubated for 3 days by methylene blue staining based analysis; assay type: functional; conditions: MDA-MB-231, 72 h
[10] = tested on: HeLa; assay: Cytotoxicity against human HeLa cells assessed as reduction in cell viability incubated for 3 days by methylene blue staining based analysis; assay type: functional; conditions: 72 h
[11] = tested on: U2OS; assay: Cytotoxicity against human U2OS cells assessed as reduction in cell viability incubated for 3 days by methylene blue staining based analysis; assay type: functional; conditions: 72 h
[12] = Cytotoxicity against human WI-38 cells assessed as reduction in cell viability incubated for 3 days by methylene blue staining based analysis; assay type: toxicity
[13] = Cytotoxicity against mouse MEF cells assessed as reduction in cell viability incubated for 3 days by methylene blue staining based analysis; assay type: toxicity
[14] = tested on: NCI-H522; assay: Induction of lipid peroxidation in human NCI-H522 cells assessed as increase in C11-BODIPY oxidation at 10 uM incubated for 3 hrs by flow cytometry; assay type: functional, cell-based
Procedure, shortened: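 NCI-H522 cells at ~70% density, plated overnight, treated with compound or DMSO together with C11-BODIPY 581/591 (1 μM) for 3 h or 6 h. Cells then PBS-washed, trypsinised, resuspended in PBS with 2% FBS and read by flow cytometry, preferably 20*10³ cells. Oxidation compared with DMSO treatment.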

[15] = tested on: NCI-H522; assay: Induction of lipid peroxidation in human NCI-H522 cells assessed as increase in C11-BODIPY oxidation at 30 uM incubated for 6 hrs by flow cytometry; assay type: functional, cell-based; procedure, shortened: as §1
[16] = tested on: NCI-H522; assay: Cytotoxicity against human NCI-H522 cells assessed as reduction in cell survival at 4.5 uM incubated for 3 days in presence of ferroptosis inhibitor, liproxstatin-1 by methylene blue staining based analysis; assay type: functional; conditions: time 3.0 day; procedure, shortened: as §2
[17] = tested on: NCI-H522; assay: Cytotoxicity against human NCI-H522 cells assessed as time required to cause 50% irreversible cell death treated with compound followed by washing for every 30 mins for 6 hrs by methylene blue staining based analysis; assay type: functional
Procedure, shortened: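 NCI-H522 cells, 5*10³/well (n=3), plated overnight, then treated with compound or DMSO. Wells washed immediately after treatment and then at 30-min intervals up to 6 h; last wells not washed. Methylene blue in 50% ethanol fix/stain 30 min RT, dye dissolved in 0.1N HCl, A668. Each point taken as % survival of matching DMSO-treated cells.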

[18] = tested on: NCI-H522; assay: Induction of lipid peroxidation in human NCI-H522 cells assessed as increase in C11-BODIPY oxidation at 5 uM incubated for 6 hrs by flow cytometry; assay type: functional, cell-based; procedure, shortened: as §1
[19] = tested on: NCI-H522; assay: Induction of lipid peroxidation in human NCI-H522 cells assessed as increase in C11-BODIPY oxidation at 10 uM incubated for 6 hrs by flow cytometry; assay type: functional, cell-based; procedure, shortened: as §1

SMILES	IC50 [1]	IC50 [2]	Ratio IC50 [3]	other results
C#Cc1nc(C(=O)Nc2ccccc2)cs1	4.88 µM	660 nM	7.39	Activity [4]: Active
O=C(CCl)N1CCN(C(c2ccc(Cl)cc2)c2ccc(Cl)cc2)CC1	1.64 µM	752 nM		IC50 [5]: 3.1 µM; Ratio IC50 [6]: 4.12; IC50 [7]: 302 nM; IC50 [8]: 1750 nM; IC50 [9]: 494 nM; IC50 [10]: 2110 nM; IC50 [11]: 1710 nM; IC50 at 3 days [12]: 1740 nM; IC50 at 3 days [13]: 352 nM
c1ccc2[se]cnc2c1	> 40 µM	> 40000 nM		
CC#Cc1nc(C(=O)OCC)cs1	> 40 µM	> 40000 nM		
CCOC(=O)c1csc(C#Cc2ccccc2)n1	> 40 µM	> 40000 nM		
C#Cc1nc2ccccc2[se]1	25 µM	2170 nM	11.5	Activity [14]: Active
C#Cc1nc(-c2ccccc2)cs1	> 40 µM	5650 nM	>7.07	Activity [15]: Active
C#Cc1nc(/C=C/C(=O)N2CCN(C(c3ccc(Cl)cc3)c3ccc(Cl)cc3)CC2)cs1		6 nM		
Cc1onc(C(=O)N2CCN(C(c3ccc(Cl)cc3)c3ccc(Cl)cc3)CC2)c1[N+](=O)[O-]	> 1 µM	44 nM		IC50 [5]: 34.5 µM; Ratio IC50 [6]: 784.431; IC50 [7]: 22 nM; IC50 [8]: 66 nM; IC50 [9]: 20 nM; IC50 [10]: 253 nM; IC50 [11]: 822 nM; IC50 at 3 days [12]: 60 nM; IC50 at 3 days [13]: 16 nM
C#CCNC(=O)c1cscn1	> 40 µM	> 40000 nM		
c1ccc2ocnc2c1 [BENZO[D]OXAZOLE]	> 40 µM	> 40000 nM		
C#Cc1nc(C(=O)N2CCN(c3ccc(F)cc3)CC2)cs1		64 nM		
C=Cc1nc2ccccc2n1C	9.5 µM	2340 nM	4.05	Activity [16]: Active
Ic1nc2ccccc2o1	> 40 µM	11700 nM	3.41	
C=Cc1nc2ccccc2s1	> 40 µM	> 40000 nM		
COC(=O)c1ccc([C@H]2c3[nH]c4ccccc4c3CC(C(=O)OC)N2C(=O)CCl)cc1 (some centres undefined)				IT50 [17]: 1.33 h
C#CC1=Nc2ccccc2C(C)(C)O1	5.61 µM	890 nM	6.3	Activity [18]: Active
Brc1nc2ccccc2s1	> 40 µM	> 40000 nM		
N#Cc1nccs1	> 40 µM	> 40000 nM		
CC#Cc1nc2ccccc2s1	> 40 µM	> 40000 nM		
C#Cc1nc(/C=C/C(=O)Nc2ccc(Cl)cc2)cs1	23.2 µM	370 nM	62.64	Activity [4]: Active
C#Cc1nc(C(=O)Nc2ccc(OC)cc2)cs1	8.39 µM	670 nM	12.52	Activity [4]: Active
C#Cc1nccs1	> 40 µM	> 40000 nM		
Cn1c(Br)nc2ccccc21	> 40 µM	> 40000 nM		
Ic1nc2ccccc2[se]1	> 40 µM	> 40000 nM		
C#Cc1nc2ccccc2o1	11.6 µM	1260 nM	9.12	Activity [19]: Active
